ChEMBL document CHEMBL4316604, “Discovery of Isaindigotone Derivatives as Novel Bloom's Syndrome Protein (BLM) Helicase Inhibitors That Disrupt the BLM/DNA Interactions and Regulate the Homologous Recombination Repair” (J Med Chem, 2019)
pIC50, pKd: −log10 of the molar value. Calls of active or inactive are those of the source. No cut-off for these calls is given here.

Legend:
HCT-116 [1] = assay: Induction of apoptosis in human HCT116 cells assessed as up-regulation of CHK2 phosphorylation up to 2 uM after 24 hrs by Western blot analysis
[2] = biological target: T1, RecQ-like DNA helicase BLM (Homo sapiens, UniProt P54132); assay: Inhibition of BLM in human HCT116 cells assessed as induction of HRR up-regulation after 24 hrs by GFP-based flow cytometry; assay type: cell-based
Summary of the method: (§1)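 HCT116 cells (2×10^5) co-transfected with DR-GFP HRR reporter and I-SceI plasmid; 24 h later treated with 0–2 μM ligand (reference 0–50 μM); BLM siRNA knockdown where stated. GFP-positive cells counted by flow cytometry and normalised to untreated; triplicate, mean ± SD.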

[3] = test system: RecQ-like DNA helicase BLM (Homo sapiens), P54132 [M1111A]; assay: Inhibition of His-tagged BLM M1111A mutant (unknown origin) binding to DNA assessed as effect on unbound DNA
Summary of the method: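 Biotinylated forked DNA (50 nM) immobilised on streptavidin plates overnight at 4 °C. BLM or mutant (100 nM final) premixed with serially halved ligand in 3% BSA blocking buffer, ≤1% DMSO, 1 h on ice. Applied to the blocked plate for 1 h at 37 °C. Bound BLM detected with anti-BLM and HRP secondary, TMB, A450; Hill fit.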

HCT-116 [4] = assay: Induction of apoptosis in human HCT116 cells assessed as up-regulation of ATM phosphorylation up to 2 uM after 24 hrs by Western blot analysis
[5] = biological target: T1, RecQ-like DNA helicase BLM; assay: Inhibition of ATP hydrolysis activity of His-tagged BLM (unknown origin) expressed in Escherichia coli BL21 (DE3) at 1 to 10 uM
[6] = biological target: RecQ-like DNA helicase BLM (Homo sapiens, UniProt P54132, M1111A); assay: Binding affinity to His-tagged BLM M1111A mutant (unknown origin) expressed in Escherichia coli BL21 (DE3) by ITC assay
Summary of the method: (§2)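 ITC at 25 °C in 2 mM MgCl2, 10 mM KH2PO4, pH 7.5: ligand (0.6 mM, syringe) titrated in 10 μL injections, 300 s apart, into BLM642-1296 wild-type or point mutant, or DNA (0.04 mM, cell). His-tagged BLM from E. coli BL21(DE3), induced with […] at 16 °C for 24 h. Heats integrated, fitted to 1:1 model for KD.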

[7] = biological target: T1, RecQ-like DNA helicase BLM; assay: Inhibition of His-tagged BLM (unknown origin) expressed in Escherichia coli BL21 (DE3) assessed as reduction in BLM helicase unwinding activity at 10 uM using 5'-biotin labeled forked-DNA as substrate after 1 hr by PAGE analysis
Summary of the method: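 BLM642-1296 (His-tagged, E. coli BL21(DE3)) preincubated with ligand (1.0, 10, 50 μM; ≤1% DMSO) for 1 h at 4 °C. Reaction: 8 nM annealed 5′-biotin duplex forked DNA, 32 nM BLM, 2 mM ATP, 0.1% BSA, 1 h.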

[8] = biological target: T1, RecQ-like DNA helicase BLM; assay: Inhibition of 5'-biotin labeled duplex forked-DNA binding to BLM (unknown origin) assessed as increase in unbound DNA levels at 0.5 to 1 uM after 1 hr by filter-binding assay
Summary of the method: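 BLM (100 nM) preincubated with 0.5 or 1.0 μM ligand for 1 h at 37 °C, then mixed with 8 nM biotinylated duplex forked DNA. Vacuum-filtered through nitrocellulose over nylon membranes; DNA UV-crosslinked and detected by chemiluminescence. Dot grey levels give bound (upper) vs free (lower) DNA, relative to total.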

[9] = biological target: T1, RecQ-like DNA helicase BLM; assay: Inhibition of His-tagged BLM (unknown origin) expressed in Escherichia coli BL21 (DE3) assessed as reduction in BLM helicase unwinding activity using 5'-biotin labeled forked-DNA as substrate after 1 hr by PAGE analysis
HCT-116 [10] = assay: Antiproliferative activity against human HCT116 cells after 24 hrs by MTT assay; assay type: functional, cell-based; conditions: in the assay text read “48 hrs” for “24 hrs”
Summary of the method: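 HCT116 cells (5×10^3/well) grown 24 h, then exposed to 0–50 μM test agent; for knockdown, cells pre-treated with 50 nM BLM siRNA for 24 h first.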

[11] = biological target: T1, RecQ-like DNA helicase BLM; assay: Inhibition of BLM in human HCT116 cells assessed as increase in gamma-H2AX expression at half IC50 concentration after 24 hrs by Western blot analysis
HCT-116 [12] = assay: Effect on RAD51 protein expression in human HCT116 cells at 1 to 2 after 24 hrs; assay type: functional, cell-based
Summary of the method: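 HCT116 cells treated with ligand (DNA-damage proteins 24 h, apoptosis proteins 48 h), lysed in RIPA at 4 °C. 40 μg protein per lane resolved by SDS-PAGE, blotted to PVDF, probed with damage and apoptosis antibody panels; β-actin loading control; chemiluminescent detection.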

[13] = biological target: T1, RecQ-like DNA helicase BLM; assay: Inhibition of 5'-biotin labeled forked-DNA binding to BLM in human HCT116 cells assessed as increase in unbound DNA levels at 1 uM after 1 hr by Western blot-based pull down assay; assay type: cell-based
Summary of the method: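 Biotinylated duplex forked DNA loaded on streptavidin magnetic beads overnight at 4 °C. HCT116 RIPA lysate incubated with beads plus ligand for 1 h at 25 °C. Bead eluate and supernatant analysed for BLM by SDS-PAGE/western blot.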

DNA = assay: Binding affinity to DNA (unknown origin) up to 2 molar ratio by ITC; assay type: nucleic-acid assay
Summary of the method: as §2

HCT-116 [14] = assay: Chemosensitization activity in human HCT116 cells assessed as RI-I-induced antiproliferative activity at 1.25 uM in presence of RI-I after 24 hrs by MTT assay; assay type: functional, cell-based
HCT-116 [15] = assay: Antiproliferative activity against human HCT116 cells up to 2 uM incubated up to 15 days by MTT assay; assay type: functional, cell-based
[16] = biological target: RecQ-like DNA helicase BLM (Homo sapiens, UniProt P54132, I1168A); assay: Binding affinity to His-tagged BLM I1168A mutant (unknown origin) expressed in Escherichia coli BL21 (DE3) by ITC assay
Summary of the method: as §2

HCT-116 [17] = assay: Induction of apoptosis in human HCT116 cells assessed as up-regulation of ATR phosphorylation up to 2 uM after 24 hrs by Western blot analysis
[18] = biological target: T1, RecQ-like DNA helicase BLM; assay: Inhibition of BLM in human HCT116 cells assessed as induction of RAD51 recruitment to DSB sites on HRR at 0.5 to 1 uM after 48 hrs by ChIP assay; assay type: cell-based
Summary of the method: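 HCT116 cells co-transfected with HRR(−) reporter DSB model (or chromosomal I-SceI DSBs) and I-SceI; after 24 h given 0–2 μM ligand for 24 h. Crosslinked in 1% formaldehyde, chromatin digested by micrococcal nuclease to 0.2–0.5 kb, IP with anti-BLM or anti-RAD51 (IgG control). qPCR at DSB sites, normalised to untreated; triplicate.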

[19] = biological target: T1, RecQ-like DNA helicase BLM; assay: Inhibition of BLM in human HCT116 cells assessed as induction of HRR up-regulation at 1 uM after 24 hrs in presence of siRNA by GFP-based flow cytometry; assay type: cell-based
Summary of the method: as §1

T1 sequence (P54132 whole entry): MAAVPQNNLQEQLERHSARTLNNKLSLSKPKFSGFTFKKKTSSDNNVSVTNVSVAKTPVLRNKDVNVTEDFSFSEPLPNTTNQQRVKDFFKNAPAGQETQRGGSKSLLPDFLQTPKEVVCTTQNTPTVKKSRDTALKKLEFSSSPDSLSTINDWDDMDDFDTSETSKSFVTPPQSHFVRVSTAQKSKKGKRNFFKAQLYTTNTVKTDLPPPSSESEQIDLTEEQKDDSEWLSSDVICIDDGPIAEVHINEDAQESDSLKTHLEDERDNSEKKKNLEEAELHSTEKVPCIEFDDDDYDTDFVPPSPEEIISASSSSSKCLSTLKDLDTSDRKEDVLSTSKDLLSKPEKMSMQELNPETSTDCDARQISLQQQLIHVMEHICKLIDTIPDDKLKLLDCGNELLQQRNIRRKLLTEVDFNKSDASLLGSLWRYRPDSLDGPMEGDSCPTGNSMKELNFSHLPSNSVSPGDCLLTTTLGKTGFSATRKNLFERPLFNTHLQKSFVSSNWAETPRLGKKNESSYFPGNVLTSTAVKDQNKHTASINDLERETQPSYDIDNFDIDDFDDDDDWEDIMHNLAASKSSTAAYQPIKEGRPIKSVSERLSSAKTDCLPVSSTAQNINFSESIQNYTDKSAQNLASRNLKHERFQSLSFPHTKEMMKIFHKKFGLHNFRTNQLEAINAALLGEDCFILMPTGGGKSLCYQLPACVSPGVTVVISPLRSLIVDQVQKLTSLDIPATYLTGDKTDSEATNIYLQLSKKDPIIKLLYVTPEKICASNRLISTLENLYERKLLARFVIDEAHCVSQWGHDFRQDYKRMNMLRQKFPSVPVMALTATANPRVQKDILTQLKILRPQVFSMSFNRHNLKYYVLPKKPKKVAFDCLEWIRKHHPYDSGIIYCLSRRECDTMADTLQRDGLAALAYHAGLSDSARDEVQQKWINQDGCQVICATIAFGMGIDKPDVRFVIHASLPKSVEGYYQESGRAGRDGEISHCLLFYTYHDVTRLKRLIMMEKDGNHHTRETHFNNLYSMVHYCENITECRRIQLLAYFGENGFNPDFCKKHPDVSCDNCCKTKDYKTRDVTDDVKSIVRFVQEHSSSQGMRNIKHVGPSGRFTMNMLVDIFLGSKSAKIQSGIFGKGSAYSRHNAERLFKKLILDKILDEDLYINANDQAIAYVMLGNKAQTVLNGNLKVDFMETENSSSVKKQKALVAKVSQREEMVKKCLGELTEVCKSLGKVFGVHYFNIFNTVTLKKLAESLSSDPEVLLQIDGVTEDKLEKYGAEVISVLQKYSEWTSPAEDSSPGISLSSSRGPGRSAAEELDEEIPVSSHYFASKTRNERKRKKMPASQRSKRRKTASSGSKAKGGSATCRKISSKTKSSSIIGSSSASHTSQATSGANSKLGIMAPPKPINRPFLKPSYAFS
Chain of RecQ-like DNA helicase BLM (Homo sapiens), P54132 [M1111A] (P54132 whole entry M1111A): as the sequence (P54132 whole entry) above, with M1111A counted along it
Chain of RecQ-like DNA helicase BLM (Homo sapiens, UniProt P54132, M1111A) (P54132 whole entry M1111A): as the sequence (P54132 whole entry) above, with M1111A counted along it
Chain of RecQ-like DNA helicase BLM (Homo sapiens, UniProt P54132, I1168A) (P54132 whole entry I1168A): as the sequence (P54132 whole entry) above, with I1168A counted along it

## CCN(CC)CCCNc1cc2nc3n(c(=O)c2cc1F)CC/C3=C\c1ccc(C(C)C)cc1
HCT-116 [1]
  Activity: Dose-dependent effect
[2]
  inhibition: Dose-dependent effect
[3]
  inhibition: inactive
HCT-116 [4]
  Activity: Active
[5]
  inhibition: inactive
[6]
  pKd: 5.31
[7]
  inhibition: Active
[8]
  inhibition: Active
[9]
  pIC50: 6.02
HCT-116 [10]
  Activity: Dose-dependent effect
[11]
  inhibition: Active
HCT-116 [12]
  Activity: inactive
[13]
  inhibition: 84.3%
DNA
  Activity: inactive
HCT-116 [14]
  Activity: Active
HCT-116 [15]
  Activity: Active
[16]
  pKd: 5.19
HCT-116 [17]
  Activity: Active
[18]
  inhibition: Active
[19]
  inhibition: Active
